# Measured values as given in ChEMBL document CHEMBL2062426 (J Med Chem, 2012).
# Columns and labels:
# Neutrophil collagenase = Neutrophil collagenase (Homo sapiens, UniProt P22894); assay: Inhibition of MMP8 using (7-methoxycoumarin-4-yl)acetyl-Pro-Leu-Gly-Leu-(3-(2,4-dinitrophenyl)-L-2,3-diaminopropionyl)Ala-Arg-NH2 as substrate incubated for 30 mins prior to substrate addition measured for 10 mins by fluorometry
# In short: (§1)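 Activated MMP-8 or MMP-9 (2 nM) was preincubated with inhibitor (10 pM–1 mM) in 50 mM Tris-HCl pH 7.5 with 0.2 M NaCl, 5 mM CaCl2, 20 μM ZnSO4 and 0.05% Brij 35 at 37 °C for 30 min. Fluorogenic substrate (10 μL of 50 μM into 90 μL) was then added. Rates from the first 10 min were plotted against inhibitor concentration, and values are the mean of three experiments.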
# [1] = biological target: Matrix metalloproteinase-9 (Homo sapiens, UniProt P14780); assay: Inhibition of MMP9 using (7-methoxycoumarin-4-yl)acetyl-Pro-Leu-Gly-Leu-(3-(2,4-dinitrophenyl)-L-2,3-diaminopropionyl)Ala-Arg-NH2 as substrate incubated for 30 mins prior to substrate addition measured for 10 mins by fluorometry; in short: as §1
# Collagenase 3 = Collagenase 3 (Homo sapiens, UniProt P45452); assay: Inhibition of MMP13 using (7-methoxycoumarin-4-yl)acetyl-Pro-Leu-Gly-Leu-(3-(2,4-dinitrophenyl)-L-2,3-diaminopropionyl)Ala-Arg-NH2 as substrate incubated for 30 mins prior to substrate addition measured for 10 mins by fluorometry
# [2] = biological target: 72 kDa type IV collagenase (Homo sapiens, UniProt P08253); assay: Inhibition of MMP2 using (7-methoxycoumarin-4-yl)acetyl-Pro-Leu-Gly-Leu-(3-(2,4-dinitrophenyl)-L-2,3-diaminopropionyl)Ala-Arg-NH2 as substrate incubated for 30 mins prior to substrate addition measured for 10 mins by fluorometry
# [3] = Octanol-water partition coefficient, log D of the compound after 1 min by gamma-counting at pH 7.4; format: physicochemical
# In short: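 About 20 kBq of tracer was shaken for 1 min at room temperature in 0.5 mL PBS pH 7.4 with 0.5 mL 1-octanol, then centrifuged (3000 rpm, 2 min). Triplicate 100 μL samples of each phase were γ-counted. log D7.4 is log(cpm octanol/cpm PBS), from two independent experiments in triplicate, given as mean ± SD.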
# Serum [4] = assay: Metabolic stability in human serum at 5 MBq up to 120 mins by radio-HPLC analysis; format: ADME, cell-free; details: 2 h
# In short: (§2)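 The PBS-formulated 18F tracer (20 μL, 5 MBq) was added to 200 μL human serum and incubated at 37 °C. Samples of 20 μL were taken at 10, 20, 30, 60, 90 and 120 min, quenched in methanol/CH2Cl2 1:1 and centrifuged 2 min. The organic layer was analysed by radio-HPLC (C18; 30% CH3CN/0.1% TFA for 15 min, then gradient).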
# Serum [5] = assay: Drug metabolism in human serum at 5 MBq up to 120 mins by radio-HPLC analysis; format: ADME, cell-free; details: 2 h; in short: as §2
# Serum [6] = assay: Drug metabolism in mouse serum at 5 MBq up to 120 mins by radio-HPLC analysis; format: ADME, cell-free; details: 2 h
# In short: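 Serum stability was repeated in mouse blood serum at 37 °C, with analysis by radio-HPLC.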
# Kidney [7] = assay: Tmax in C57/Bl6 mouse kidney at 250 kBq/g bodyweight, iv administered as bolus dose by PET scanning; format: ADME, organism-based; details: in vivo
# In short: (§3)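 Adult C57/Bl6 mice given the 18F tracer by intravenous injection. List-mode PET data acquired for 120 min on a high-resolution small-animal scanner and reconstructed into dynamic frames iteratively. Organ volumes of interest were drawn on co-registered CT. Uptake is counts per mL in the VOI divided by total counts in the mouse ×100 (% ID/mL).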
# Kidney [8] = assay: Half life in C57/Bl6 mouse kidney at 250 kBq/g bodyweight, iv administered as bolus dose by PET scanning; format: ADME, organism-based; details: in vivo; in short: as §3
# Liver [9] = assay: Tmax in C57/Bl6 mouse liver at 250 kBq/g bodyweight, iv administered as bolus dose by PET scanning; format: ADME, organism-based; details: in vivo; in short: as §3
# Liver [10] = assay: Half life in C57/Bl6 mouse liver at 250 kBq/g bodyweight, iv administered as bolus dose by PET scanning; format: ADME, organism-based; details: in vivo; in short: as §3
# Mus musculus = assay: Drug metabolism in C57/Bl6 mouse assessed as defluorination at 250 kBq/g bodyweight, iv administered as bolus dose up to 120 mins by PET scanning; format: ADME, organism-based; details: in vivo, 2 h; in short: as §3
# Brain = assay: Drug uptake in C57/Bl6 mouse brain at 250 kBq/g bodyweight, iv administered as bolus dose up to 120 mins by PET scanning; format: ADME, organism-based; details: in vivo, 2 h; in short: as §3
# [11] = Drug uptake in C57/Bl6 mouse myocardium at 250 kBq/g bodyweight, iv administered as bolus dose up to 120 mins by PET scanning; format: ADME, organism-based; details: in vivo, 2 h; in short: as §3
# Lung = assay: Drug uptake in C57/Bl6 mouse lungs at 250 kBq/g bodyweight, iv administered as bolus dose up to 120 mins by PET scanning; format: ADME, organism-based; details: in vivo, 2 h; in short: as §3
# Muscle tissue [12] = assay: Drug uptake in C57/Bl6 mouse muscle at 250 kBq/g bodyweight, iv administered as bolus dose up to 120 mins by PET scanning; format: ADME, organism-based; details: in vivo, 2 h; in short: as §3
# [13] = Metabolic stability in iv dosed ICR CD1 mouse muscle assessed as compound remaining after 30 mins by gamma-counting based HPLC analysis; format: ADME, organism-based, Muscle tissue; details: read-out: Stability
# In short: (§4)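 Three 10-month-old female ICR (CD1) mice received about 11.1 MBq tracer by tail vein and were killed 30 min pi. Plasma was taken from blood by centrifugation, and urine was collected. Muscle, kidney and liver were homogenized in 1% SDS/PBS and extracted with acetonitrile/acetic acid. Supernatants were γ-counted, %ID/g was computed against a dose aliquot, and samples were run on C18 radio-HPLC with an acetonitrile/water gradient in 0.05% TFA.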
# Kidney [14] = assay: Metabolic stability in iv dosed ICR CD1 mouse kidney assessed as compound remaining after 30 mins by gamma-counting based HPLC analysis; format: ADME, organism-based; details: in vivo, 0.5 h; in short: as §4
# Liver [15] = assay: Metabolic stability in iv dosed ICR CD1 mouse liver assessed as compound remaining after 30 mins by gamma-counting based HPLC analysis; format: ADME, organism-based; details: in vivo, 0.5 h; in short: as §4
# Plasma [16] = assay: Metabolic stability in iv dosed ICR CD1 mouse plasma assessed as compound remaining after 30 mins by gamma-counting based HPLC analysis; format: ADME, organism-based; details: in vivo, 0.5 h; in short: as §4
# [17] = Metabolic stability in iv dosed ICR CD1 mouse urine assessed as compound remaining after 30 mins by gamma-counting based HPLC analysis; format: ADME, organism-based; details: in vivo, 0.5 h; in short: as §4
# Muscle tissue [18] = assay: Drug metabolism in iv dosed ICR CD1 mouse muscle assessed as radiometabolite 1 level after 30 mins by gamma-counting based HPLC analysis; format: ADME, organism-based; details: in vivo, 0.5 h; in short: as §4
# Kidney [19] = assay: Drug metabolism in iv dosed ICR CD1 mouse kidney assessed as radiometabolite 1 level after 30 mins by gamma-counting based HPLC analysis; format: ADME, organism-based; details: in vivo, 0.5 h; in short: as §4
# Liver [20] = assay: Drug metabolism in iv dosed ICR CD1 mouse liver assessed as radiometabolite 1 level after 30 mins by gamma-counting based HPLC analysis; format: ADME, organism-based; details: in vivo, 0.5 h; in short: as §4
# Plasma [21] = assay: Drug metabolism in iv dosed ICR CD1 mouse plasma assessed as radiometabolite 1 level after 30 mins by gamma-counting based HPLC analysis; format: ADME, organism-based; details: in vivo, 0.5 h; in short: as §4
# [22] = Drug metabolism in iv dosed ICR CD1 mouse urine assessed as radiometabolite 1 level after 30 mins by gamma-counting based HPLC analysis; format: ADME, organism-based; details: in vivo, 0.5 h; in short: as §4
# Muscle tissue [23] = assay: Drug metabolism in iv dosed ICR CD1 mouse muscle assessed as radiometabolite 2 level after 30 mins by gamma-counting based HPLC analysis; format: ADME, organism-based; details: in vivo, 0.5 h; in short: as §4
# Kidney [24] = assay: Drug metabolism in iv dosed ICR CD1 mouse kidney assessed as radiometabolite 2 level after 30 mins by gamma-counting based HPLC analysis; format: ADME, organism-based; details: in vivo, 0.5 h; in short: as §4
# Liver [25] = assay: Drug metabolism in iv dosed ICR CD1 mouse liver assessed as radiometabolite 2 level after 30 mins by gamma-counting based HPLC analysis; format: ADME, organism-based; details: in vivo, 0.5 h; in short: as §4
# Plasma [26] = assay: Drug metabolism in iv dosed ICR CD1 mouse plasma assessed as radiometabolite 2 level after 30 mins by gamma-counting based HPLC analysis; format: ADME, organism-based; details: in vivo, 0.5 h; in short: as §4
# [27] = Drug metabolism in iv dosed ICR CD1 mouse urine assessed as radiometabolite 2 level after 30 mins by gamma-counting based HPLC analysis; format: ADME, organism-based; details: in vivo, 0.5 h; in short: as §4
# Muscle tissue [28] = assay: Drug metabolism in iv dosed ICR CD1 mouse muscle assessed as radiometabolite 3 level after 30 mins by gamma-counting based HPLC analysis; format: ADME, organism-based; details: in vivo, 0.5 h; in short: as §4
# Kidney [29] = assay: Drug metabolism in iv dosed ICR CD1 mouse kidney assessed as radiometabolite 3 level after 30 mins by gamma-counting based HPLC analysis; format: ADME, organism-based; details: in vivo, 0.5 h; in short: as §4
# Liver [30] = assay: Drug metabolism in iv dosed ICR CD1 mouse liver assessed as radiometabolite 3 level after 30 mins by gamma-counting based HPLC analysis; format: ADME, organism-based; details: in vivo, 0.5 h; in short: as §4
# Plasma [31] = assay: Drug metabolism in iv dosed ICR CD1 mouse plasma assessed as radiometabolite 3 level after 30 mins by gamma-counting based HPLC analysis; format: ADME, organism-based; details: in vivo, 0.5 h; in short: as §4
# [32] = Drug metabolism in iv dosed ICR CD1 mouse urine assessed as radiometabolite 3 level after 30 mins by gamma-counting based HPLC analysis; format: ADME, organism-based; details: in vivo, 0.5 h; in short: as §4
# Muscle tissue [33] = assay: Drug metabolism in iv dosed ICR CD1 mouse muscle assessed as radiometabolite 4 level after 30 mins by gamma-counting based HPLC analysis; format: ADME, organism-based; details: in vivo, 0.5 h; in short: as §4
# Kidney [34] = assay: Drug metabolism in iv dosed ICR CD1 mouse kidney assessed as radiometabolite 4 level after 30 mins by gamma-counting based HPLC analysis; format: ADME, organism-based; details: in vivo, 0.5 h; in short: as §4
# Liver [35] = assay: Drug metabolism in iv dosed ICR CD1 mouse liver assessed as radiometabolite 4 level after 30 mins by gamma-counting based HPLC analysis; format: ADME, organism-based; details: in vivo, 0.5 h; in short: as §4
# Plasma [36] = assay: Drug metabolism in iv dosed ICR CD1 mouse plasma assessed as radiometabolite 4 level after 30 mins by gamma-counting based HPLC analysis; format: ADME, organism-based; details: in vivo, 0.5 h; in short: as §4
# [37] = Drug metabolism in iv dosed ICR CD1 mouse urine assessed as radiometabolite 4 level after 30 mins by gamma-counting based HPLC analysis; format: ADME, organism-based; details: in vivo, 0.5 h; in short: as §4
# Chain of Matrix metalloproteinase-9 (P14780 whole entry): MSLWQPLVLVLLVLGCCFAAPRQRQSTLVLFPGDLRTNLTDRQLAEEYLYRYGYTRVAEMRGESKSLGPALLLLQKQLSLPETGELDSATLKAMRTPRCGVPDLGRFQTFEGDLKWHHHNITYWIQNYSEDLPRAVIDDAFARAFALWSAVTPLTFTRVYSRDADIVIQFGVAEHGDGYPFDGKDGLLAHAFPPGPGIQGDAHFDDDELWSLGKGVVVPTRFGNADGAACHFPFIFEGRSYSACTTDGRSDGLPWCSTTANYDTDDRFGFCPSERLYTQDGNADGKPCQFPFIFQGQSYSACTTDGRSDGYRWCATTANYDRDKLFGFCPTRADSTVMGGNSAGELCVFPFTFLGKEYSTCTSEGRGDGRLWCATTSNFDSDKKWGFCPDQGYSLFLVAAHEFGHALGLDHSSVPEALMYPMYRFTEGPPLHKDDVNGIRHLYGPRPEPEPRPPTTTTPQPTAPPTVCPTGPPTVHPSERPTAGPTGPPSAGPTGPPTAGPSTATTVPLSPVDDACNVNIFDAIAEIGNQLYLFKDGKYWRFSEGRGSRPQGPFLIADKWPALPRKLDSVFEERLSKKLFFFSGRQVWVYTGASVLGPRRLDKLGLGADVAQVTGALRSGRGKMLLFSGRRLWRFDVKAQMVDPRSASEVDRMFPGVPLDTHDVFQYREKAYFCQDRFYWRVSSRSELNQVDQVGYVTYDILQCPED
# Chain of Neutrophil collagenase (P22894 whole entry): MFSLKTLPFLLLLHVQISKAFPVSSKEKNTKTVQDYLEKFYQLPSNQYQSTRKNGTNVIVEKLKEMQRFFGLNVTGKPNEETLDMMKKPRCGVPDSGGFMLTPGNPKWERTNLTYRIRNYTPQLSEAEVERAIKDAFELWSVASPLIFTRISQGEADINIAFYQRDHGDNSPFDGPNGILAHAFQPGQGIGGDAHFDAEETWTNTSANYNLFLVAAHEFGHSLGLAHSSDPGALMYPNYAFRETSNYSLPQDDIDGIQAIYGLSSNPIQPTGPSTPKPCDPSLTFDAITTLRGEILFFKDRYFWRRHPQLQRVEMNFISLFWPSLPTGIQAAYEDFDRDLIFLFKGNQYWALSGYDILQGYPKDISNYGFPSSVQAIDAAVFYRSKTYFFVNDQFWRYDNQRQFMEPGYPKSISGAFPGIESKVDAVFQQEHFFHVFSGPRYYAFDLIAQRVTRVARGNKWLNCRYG
# Chain of 72 kDa type IV collagenase (P08253 whole entry): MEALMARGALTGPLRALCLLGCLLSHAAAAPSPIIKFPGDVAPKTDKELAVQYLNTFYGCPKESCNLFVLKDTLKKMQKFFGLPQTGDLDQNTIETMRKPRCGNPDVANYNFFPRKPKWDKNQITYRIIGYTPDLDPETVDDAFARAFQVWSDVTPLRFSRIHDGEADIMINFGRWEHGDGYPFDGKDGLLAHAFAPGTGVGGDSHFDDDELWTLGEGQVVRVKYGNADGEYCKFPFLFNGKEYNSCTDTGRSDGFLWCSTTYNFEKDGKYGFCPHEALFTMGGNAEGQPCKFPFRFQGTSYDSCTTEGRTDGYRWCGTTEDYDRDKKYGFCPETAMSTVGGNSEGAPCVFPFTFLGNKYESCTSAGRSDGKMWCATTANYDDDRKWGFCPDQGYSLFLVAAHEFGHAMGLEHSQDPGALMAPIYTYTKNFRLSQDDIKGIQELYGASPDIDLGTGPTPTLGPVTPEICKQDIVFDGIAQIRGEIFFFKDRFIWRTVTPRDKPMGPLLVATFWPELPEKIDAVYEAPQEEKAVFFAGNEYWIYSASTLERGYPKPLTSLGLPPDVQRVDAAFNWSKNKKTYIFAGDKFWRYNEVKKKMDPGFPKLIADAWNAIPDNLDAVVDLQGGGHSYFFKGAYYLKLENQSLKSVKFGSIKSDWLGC
smiles,measurement,setting,value
COc1ccc(S(=O)(=O)N(Cc2ccc(OCCOCCOCCOCCn3cc(COCCOCCOCCOCCOCCF)nn3)cc2)[C@@H](C(=O)NO)C(C)C)cc1,IC50,Neutrophil collagenase,3 nM
same,IC50,[1],3 nM
same,IC50,Collagenase 3,1 nM
same,IC50,[2],4 nM
COc1ccc(S(=O)(=O)N(Cc2cn(CC[18F])nn2)[C@@H](C(=O)NO)C(C)C)cc1,logD at 1 min,[3],0.6
same,Stability,Serum [4],Stable
same,Drug metabolism,Serum [5],Not Active
same,Drug metabolism,Serum [6],Not Active
same,Tmax,Kidney [7],0.5 min
same,t1/2,Kidney [8],13 min
same,Tmax,Liver [9],4 min
same,t1/2,Liver [10],18 min
same,Drug metabolism,Mus musculus,Not Active
same,Drug uptake,Brain,Not Active
same,Drug uptake,[11],Not Active
same,Drug uptake,Lung,Not Active
same,Drug uptake,Muscle tissue [12],Not Active
same,tissue uptake at 0.5 h,[13],0.21 %ID/g
same,Stability,Kidney [14],4.6 % ID/g
same,Stability,Liver [15],0.78 % ID/g
same,Stability,Plasma [16],0.29 % ID/g
same,Stability,[17],27.86 % ID/g
same,Drug metabolism,Muscle tissue [18],0 % ID/g
same,Drug metabolism,Kidney [19],0.26 % ID/g
same,Drug metabolism,Liver [20],0.12 % ID/g
same,Drug metabolism,Plasma [21],0.17 % ID/g
same,Drug metabolism,[22],2.32 % ID/g
same,Drug metabolism,Muscle tissue [23],0 % ID/g
same,Drug metabolism,Kidney [24],0 % ID/g
same,Drug metabolism,Liver [25],0 % ID/g
same,Drug metabolism,Plasma [26],0 % ID/g
same,Drug metabolism,[27],0.33 % ID/g
same,Drug metabolism,Muscle tissue [28],0 % ID/g
same,Drug metabolism,Kidney [29],0.21 % ID/g
same,Drug metabolism,Liver [30],1.32 % ID/g
same,Drug metabolism,Plasma [31],0 % ID/g
same,Drug metabolism,[32],2.32 % ID/g
same,Drug metabolism,Muscle tissue [33],0 % ID/g
same,Drug metabolism,Kidney [34],0.1 % ID/g
same,Drug metabolism,Liver [35],0.78 % ID/g
same,Drug metabolism,Plasma [36],0 % ID/g
same,Drug metabolism,[37],0.33 % ID/g
COc1ccc(S(=O)(=O)N(Cc2cn(CCOCCOCCOCCF)nn2)[C@@H](C(=O)NO)C(C)C)cc1,IC50,Neutrophil collagenase,0.04 nM
same,IC50,[1],0.05 nM
same,IC50,Collagenase 3,0.04 nM
same,IC50,[2],0.1 nM
CC(C)[C@H](C(=O)NO)N(Cc1ccccc1)S(=O)(=O)c1ccc(OCC[18F])cc1,Tmax,Kidney [7],1.5 min
same,t1/2,Kidney [8],3 min
same,Tmax,Liver [9],2.5 min
same,t1/2,Liver [10],7 min
